Data set [1] has as its target T1, Indoleamine 2,3-dioxygenase 1 (Homo sapiens, UniProt P14902). The data set can be described thus: Binding affinity to IDO1 in IFNgamma-stimulated human HeLa cells at 5 nM measured after 5 mins by Hoechst staining based confocal fluorescence imaging analysis. The procedure, abridged:
(§1)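 Living HeLa cells, either unstimulated or stimulated with IFN-γ (50 ng/mL, 12 h), were stained with Hoechst for 20 min and then with probe for 5 min before confocal imaging in the green channel.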
Target sequence in this assay (P14902 whole entry, looked up): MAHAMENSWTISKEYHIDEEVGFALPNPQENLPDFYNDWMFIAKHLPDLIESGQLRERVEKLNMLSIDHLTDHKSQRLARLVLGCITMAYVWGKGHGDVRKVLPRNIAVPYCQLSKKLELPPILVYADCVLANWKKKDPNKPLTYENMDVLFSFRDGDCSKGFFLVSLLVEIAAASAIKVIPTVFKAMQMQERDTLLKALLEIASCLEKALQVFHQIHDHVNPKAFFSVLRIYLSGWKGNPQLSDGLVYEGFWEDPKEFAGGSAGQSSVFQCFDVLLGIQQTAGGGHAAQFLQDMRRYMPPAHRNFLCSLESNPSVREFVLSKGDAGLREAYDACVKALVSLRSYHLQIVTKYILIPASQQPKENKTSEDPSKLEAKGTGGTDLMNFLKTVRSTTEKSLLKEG

The species named for a further data set is Bos taurus. Description: Binding affinity to bovine hemoglobin assessed as change in fluorescence intensity at 10 uM measured after 60 mins by fluorescence assay. Summed up:
(§2)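 Selectivity panel: probe was incubated with each enzyme or biomolecule in 10 mM PBS, pH 7.4, containing 1% DMSO, for 60 min at room temperature. Fluorescence intensity was read at 532 nm with excitation at 465 nm.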

The species named for another data set is Homo sapiens. The data set can be described thus: Binding affinity to chymotrypsin (unknown origin) assessed as change in fluorescence intensity at 10 uM measured after 60 mins by fluorescence assay. The procedure, abridged: as §2
Data set [2] addresses T1, Indoleamine 2,3-dioxygenase 1. The data set can be described thus: Inhibition of recombinant human IDO1 expressed in Escherichia coli BL21 (DE3) using tryptophan as substrate.
Target sequence in this assay (P14902 whole entry): as the sequence (P14902 whole entry, looked up) above
The target of data set [3] is Albumin (Bos taurus, UniProt P02769). Description: Binding affinity to bovine serum albumin assessed as change in fluorescence intensity at 10 uM measured after 60 mins by fluorescence assay. Type of data set: ADME. To be noted: cattle, isolated protein, 1 h. The procedure, abridged:
as §2

The next data set has as its system Aspergillus oryzae. The data set can be described thus: Binding affinity to oryzae beta-galactosidase assessed as change in fluorescence intensity at 10 uM measured after 60 mins by fluorescence assay. Summed up:
as §2

In a further data set the target is Trypsin (Homo sapiens) (UniProt P07477+P07478+P35030). Description: Binding affinity to trypsin (unknown origin) assessed as change in fluorescence intensity at 10 uM measured after 60 mins by fluorescence assay. Type of data set: protein assay. The procedure, abridged: as §2
Data set [4] deals with T1, Indoleamine 2,3-dioxygenase 1. The data set can be described thus: Inhibition of IDO1 in IFNgamma-stimulated human HeLa cells using tryptophan as substrate measured after 48 hrs.
Target sequence in this assay (P14902 whole entry): as the sequence (P14902 whole entry, looked up) above
A further data set has as its system Escherichia coli. The data set can be described thus: Binding affinity to Escherichia coli beta-galactosidase assessed as change in fluorescence intensity at 10 uM measured after 60 mins by fluorescence assay. Summed up:
as §2

Data set [5] addresses T1, Indoleamine 2,3-dioxygenase 1. Description: Binding affinity to recombinant human IDO1 expressed in Escherichia coli BL21 (DE3) assessed as increase in fluorescence intensity at 10 uM measured after 60 mins by fluorescence assay relative to control. The procedure, abridged:
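Human IDO1 was expressed in E. coli BL21(DE3), induced with 0.4 mM IPTG at OD600 0.6 for 18 h at 18 °C, then purified on Ni column (0–250 mM imidazole gradient) and gel filtration. Probe was titrated with increasing IDO1 in 10 mM PBS, pH 7.4, 1% DMSO, for 60 min at room temperature. Fluorescence: excitation 465 nm, emission 532 nm. Detection limit was taken at signal-to-noise ratio 3.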
Target sequence in this assay (P14902 whole entry, looked up): as above

Data set [6] has as its target Albumin (Homo sapiens, UniProt P02768). The data set can be described thus: Binding affinity to human serum albumin assessed as change in fluorescence intensity at 10 uM measured after 60 mins by fluorescence assay. In kind it is ADME. Conditions: isolated protein, 1 h. Summed up:
as §2

A short description of data set [7]: Binding affinity to GSH assessed as change in fluorescence intensity at 10 uM measured after 60 mins by fluorescence assay. The procedure, abridged: as §2
In another data set the test system is HeLa. Description: Cytotoxicity against human HeLa cells assessed as reduction in cell viability measured after 72 hrs by CCK8 assay. In kind it is cell-based. The procedure, abridged: (§3)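 Log-phase HeLa or CT26 cells were seeded at 6 × 10³ per well and grown 24 h at 37 °C, 5% CO₂. Cells were treated with a concentration series in triplicate for 72 h. Medium was then replaced with medium containing 10% CCK8 and incubated a further 40 min.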

Data set [8] relates to CT26. Description: Cytotoxicity against mouse CT26 cells assessed as reduction in cell viability measured after 72 hrs by CCK8 assay. Type of data set: cell-based. To be noted: CT26, 72 h. Summed up:
as §3

The subject of data set [9] is CT26. Description: Antitumor activity against mouse CT26 cells implanted in BALB/c mouse assessed as tumor growth inhibition at 100 mg/kg, po administered daily for 12 days relative to control. Type of data set: functional. To be noted: 288 h, time 12 day, read-out: TGI. Summed up:
(§4)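 Female Balb/c mice, 4–5 weeks old, were inoculated subcutaneously in the right forelimb with 5 × 10⁵ log-phase CT26 cells in RPMI. Once tumors reached about 50 mm³, mice were randomized (n = 5 per group) and dosed orally at 100 mg/kg daily. Tumor length, width and body weight were recorded every other day, with V = ½ab². Mice were sacrificed when control tumors approached 2000 mm³. TGI = (Vcontrol − Vcompound)/Vcontrol at the last day. Data are mean ± SEM; Student's t-test.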

The nature of data set [10]: Drug uptake in human HeLa cells at 5 nM measured after 5 mins by Hoechst staining based confocal fluorescence imaging analysis. In kind it is ADME, cell-based. To be noted: 0.005 µM. The procedure, abridged: as §1
Data set [11] in a line: Toxicity in BALB/c mouse implanted with mouse CT26 cells assessed as loss of body weight at 100 mg/kg, po administered daily for 12 days measured every other day during compound dosing. To be noted: in vivo, 288 h, time 12 day. Type of data set: organism-based. The procedure, abridged: as §4
Data set [12] addresses T1, Indoleamine 2,3-dioxygenase 1. The data set can be described thus: Binding affinity to IDO1 in IFNgamma-stimulated human HeLa cells at 5 nM measured after 5 mins in presence of IDO1 inhibitor epacadostat by Hoechst staining based confocal fluorescence imaging analysis. The procedure, abridged:
as §1
Target sequence in this assay (P14902 whole entry, looked up): as above

For data set [13] the target is unchanged. The data set can be described thus: Binding affinity to IDO1 in IFNgamma-stimulated human HeLa cells at 3.5 nM measured after 5 mins by Hoechst staining based confocal fluorescence imaging analysis. The procedure, abridged:
as §1
Target sequence in this assay (P14902 whole entry, looked up): as above

Data set [14] shares this target. The data set can be described thus: Binding affinity to IDO1 in IFNgamma-stimulated human HeLa cells at 3.5 nM measured after 5 mins in presence of IDO1 inhibitor epacadostat by Hoechst staining based confocal fluorescence imaging analysis. Summed up: as §1
Target sequence in this assay (P14902 whole entry, looked up): as above
The nature of data set [15]: Drug uptake in human HeLa cells at 3.5 nM measured after 5 mins by Hoechst staining based confocal fluorescence imaging analysis. In kind it is ADME, cell-based. To be noted: 0.0035 µM. The procedure, abridged: as §1

pIC50: −log10 of the molar value. The source made the active and inactive calls. The rule behind the calls is not given here.

Chain of Albumin (Bos taurus, UniProt P02769) (P02769 whole entry): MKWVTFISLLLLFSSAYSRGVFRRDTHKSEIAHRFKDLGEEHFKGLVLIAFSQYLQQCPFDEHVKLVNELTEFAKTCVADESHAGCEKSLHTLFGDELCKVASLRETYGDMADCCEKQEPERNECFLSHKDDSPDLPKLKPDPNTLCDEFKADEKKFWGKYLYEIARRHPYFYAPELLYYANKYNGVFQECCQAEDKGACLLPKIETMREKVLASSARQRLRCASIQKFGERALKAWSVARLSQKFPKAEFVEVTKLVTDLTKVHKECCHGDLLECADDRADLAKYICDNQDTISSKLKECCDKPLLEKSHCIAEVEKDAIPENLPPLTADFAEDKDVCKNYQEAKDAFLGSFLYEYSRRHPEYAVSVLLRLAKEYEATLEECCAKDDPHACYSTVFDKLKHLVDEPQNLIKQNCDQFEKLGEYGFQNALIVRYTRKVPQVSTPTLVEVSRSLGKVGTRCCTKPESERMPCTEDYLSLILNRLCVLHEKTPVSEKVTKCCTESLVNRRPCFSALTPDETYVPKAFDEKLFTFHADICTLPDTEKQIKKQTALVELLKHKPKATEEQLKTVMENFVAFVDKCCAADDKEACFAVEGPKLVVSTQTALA
Chain of Albumin (Homo sapiens, UniProt P02768) (P02768 whole entry): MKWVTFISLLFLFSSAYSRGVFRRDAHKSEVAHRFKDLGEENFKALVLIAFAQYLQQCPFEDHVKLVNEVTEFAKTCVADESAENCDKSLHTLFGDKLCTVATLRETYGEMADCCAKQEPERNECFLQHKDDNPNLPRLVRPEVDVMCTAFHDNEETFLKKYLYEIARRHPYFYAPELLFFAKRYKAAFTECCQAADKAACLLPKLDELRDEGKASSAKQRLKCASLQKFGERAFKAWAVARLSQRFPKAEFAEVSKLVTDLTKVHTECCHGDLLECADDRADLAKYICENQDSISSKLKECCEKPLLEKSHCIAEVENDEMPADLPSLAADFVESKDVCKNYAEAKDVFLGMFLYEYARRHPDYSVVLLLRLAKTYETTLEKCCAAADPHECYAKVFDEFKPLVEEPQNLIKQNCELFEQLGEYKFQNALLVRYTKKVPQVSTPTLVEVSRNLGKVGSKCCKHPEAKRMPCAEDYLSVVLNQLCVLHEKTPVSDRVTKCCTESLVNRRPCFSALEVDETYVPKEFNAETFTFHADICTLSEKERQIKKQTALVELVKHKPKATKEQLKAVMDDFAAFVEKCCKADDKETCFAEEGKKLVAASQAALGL

`O=C(CNc1ccc([N+](=O)[O-])c2nonc12)NCCNc1nonc1/C(=N/O)Nc1ccc(F)c(Br)c1`: the result (in data set [1]; in the data set filed under Bos taurus; in the data set listed under Homo sapiens; with Aspergillus oryzae; on Trypsin (Homo sapiens); in the data set on Escherichia coli) was inactive. Also, the outcome in data set [5] and in data set [7] was inactive. In addition, the pIC50 in data set [2] is 5.88; in data set [4], less than 5.30; in the data set on HeLa it was less than 4.00; with CT26 [8] it was less than 4.00. The Activity result at Albumin [3] and on Albumin [6] was “Not Active” throughout.

With `O=C(CCNc1ccc([N+](=O)[O-])c2nonc12)NCCNc1nonc1/C(=N/O)Nc1ccc(F)c(Br)c1`, the outcome in data set [1] was Active. The outcome (in the data set filed under Bos taurus; in the data set listed under Homo sapiens; with Aspergillus oryzae; on Trypsin (Homo sapiens); in the data set with Escherichia coli; in data set [12]) was inactive. Besides, in data set [7], the outcome was inactive. In addition, the pIC50 in data set [2] was 7.92; in data set [4], 8.00; with HeLa, less than 4.00; in the data set with CT26 [8], less than 4.00. For the same molecule, the inhibition in vivo at 100 mg/kg in the data set on CT26 [9] came to 46%. Also, the figures for the Activity result (on Albumin [3]; in [11]; on Albumin [6]) were “Not Active”, “Non-Toxic” and “Not Active”, respectively. Besides, the Drug uptake result in [10] was “Not Active”. For the same molecule, the fold change (FC) in data set [5] turned out to be 5.

`O=[N+]([O-])c1ccc(NCCNc2nonc2/C(=N/O)Nc2ccc(F)c(Br)c2)c2nonc12`: the outcome (in the data set listed under Bos taurus; in the data set filed under Homo sapiens; in the data set on Aspergillus oryzae; at Trypsin (Homo sapiens); with Escherichia coli; in data set [14]) was inactive. In addition, the result in [7] was inactive. Further, the pIC50 in data set [2] was 7.55; in [4], 7.82; in the data set on HeLa, less than 4.00; in the data set on CT26 [8], less than 4.00. In addition, the Activity result at Albumin [3] and at Albumin [6] was “Not Active” in each case. Besides, the outcome in data set [13] and in [5] was Active. Further, in data set [15], the Drug uptake entry is reported as “Not Active”.

For the molecule `NS(=O)(=O)NCCNc1nonc1/C(=N/O)Nc1ccc(F)c(Br)c1` [EPACADOSTAT], in the data set on CT26 [9], the inhibition in vivo at 100 mg/kg was 49%. Besides, the pIC50 in the data set on HeLa and in the data set with CT26 [8] was less than 4.00 in each case.

For orientation: pIC50 means −log10 of the IC50, conventionally taken in molar units.
